Laboratory results from publication PMC2669314 (Journal of medicinal chemistry, 2009).
Where two headings read alike, the source gives them in different places. Blank lines part the entries; values can stand above or below the molecule they belong to. Where a SMILES comes first, the peptide text is derived from it. [ ]: non-standard residue; d: D form. The star is where a group is joined. FITC = O=C1OC2(c3ccc(O)cc3Oc3cc(O)ccc32)c2ccc(NC(=S)*)cc21; pY = N[C@@H](Cc1ccc(OP(=O)(O)O)cc1)C(=O)O; Ahx = NCCCCCC(=O)O

Legend:
Shc SH2 domain [1] = molecular target: T1, Shc SH2 domain (Homo sapiens, UniProt P29353); experiment: Fluorescence anisotropy competition assay using peptide 8 as reference peptide; assay type: binding
T1 sequence (P29353 488-579 limits assumed): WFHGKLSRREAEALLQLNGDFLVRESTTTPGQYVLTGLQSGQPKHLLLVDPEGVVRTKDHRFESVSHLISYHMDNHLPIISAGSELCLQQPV

Shc SH2 domain protein [2] = molecular target: T2, Shc SH2 domain protein (UniProt P29353); experiment: fluorescence polarisation
T2 sequence: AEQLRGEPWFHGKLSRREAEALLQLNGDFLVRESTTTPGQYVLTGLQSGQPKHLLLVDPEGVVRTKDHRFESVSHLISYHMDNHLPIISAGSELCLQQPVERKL

Shc SH2 domain [3] = molecular target: T1, Shc SH2 domain; experiment: Steady state; assay type: binding; details: for Kd ± s.d.: Table 1, FITC-labelled peptides, n.b. = no binding
Procedure, shortened: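 Direct titration: 5 nM N-terminal fluorescein-labelled peptide in 1× BS with 10% (v/v) DMSO, with Shc protein serially diluted in from a 100 μM starting concentration. Excitation at 485 nm and parallel/perpendicular emission at 535 nm. Kd comes from fitting anisotropy against protein concentration to a single-site quadratic binding model, corrected for the bound/free fluorescence intensity ratio.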

[4] = molecular target: FITC-NH-(CH2)4-CO-pY-Q-G-L-S-amide; experiment: fluorescence polarisation
[5] = molecular target: FITC-NH-(CH2)4-CO-L-pY-Q-G-L-S-amide; experiment: fluorescence polarisation
[6] = molecular target: FITC-NH-(CH2)3-CO-L-pY-Q-G-L-S-amide; experiment: fluorescence polarisation
[7] = molecular target: FITC-NH-(CH2)2-CO-pY-Q-G-L-S-amide; experiment: fluorescence polarisation
[8] = molecular target: FITC-NH-(CH2)5-CO-pY-Q-G-L-S-amide; experiment: fluorescence polarisation
[9] = molecular target: FITC-NH-(CH2)3-CO-pY-Q-G-L-S-amide; experiment: fluorescence polarisation
FITC-pY-Q-G-L-S-amide = experiment: fluorescence polarisation
[10] = molecular target: FITC-NH-(CH2)2-CO-L-pY-Q-G-L-S-amide; experiment: fluorescence polarisation
Shc SH2 domain protein [11] = molecular target: T2, Shc SH2 domain protein; experiment: fluorescence polarisation; remark: listed apart in the source

Molecule: CC(=O)NCCCCC(=O)N[C@@H](Cc1ccc(OP(=O)(O)O)cc1)C(=O)N[C@@H](CCC(N)=O)C(=O)NCC(=O)N[C@@H](CC(C)C)C(=O)N[C@@H](CO)C(N)=O [compound 15, Ac-NH-(CH2)4-CO-pY-Q-G-L-S-amide] (HELM PEPTIDE1{[ac].[O=C(CCCCN[*:1])[*:2]].[O=C([C@H](Cc1ccc(OP(=O)(O)O)cc1)N[*:1])[*:2]].Q.G.L.S.[am]}$$$$V2.0)
IC50 (Shc SH2 domain [1]): 158 ± 10 µM

IC50 (Shc SH2 domain protein [2]): 189 µM
Molecule: Ac-pY-Q-G-L-S-NHR, R = allyl, no N-allyl substitution (peptide 31)

Kd ± s.d. (Shc SH2 domain [3]): n.b.
Molecule: FITC-NH-(CH2) -CO-L-pY-Q-G-L-S-amide (LYQGLS; not fully specified; FITC-NH-(CH2)-CO- on the N-terminus; phosphotyrosine at 2; C-terminal amide) [compound 10]

Kd [4]: 0.35 µM
Kd [5]: 8.9 µM
Kd [6]: 8.6 µM
Kd [7]: 1.09 µM
Kd [8]: 4.7 µM
Kd [9]: 7.2 µM
Kd (FITC-pY-Q-G-L-S-amide): 12.4 µM
Kd [10]: 7.6 µM
Molecule: Shc SH2 domain protein (from UniProt P29353 480-583) (domain or fragment)

IC50 (Shc SH2 domain protein [2]): 112 µM
Molecule: Ac-pY-Q-G-L-S-amide (peptide)

Kd ± s.d. (Shc SH2 domain [3]): n.b.
Molecule: FITC-NH-(CH2)-CO-pY-Q-G-L-S-amide (YQGLS; not fully specified; FITC-NH-(CH2)-CO- on the N-terminus; phosphotyrosine at 1; C-terminal amide) [compound 5]

IC50 (Shc SH2 domain protein [2]): 165 µM
Molecule: Ac-pY-Q-G-L-S-NHR, R = homoallyl, no N-allyl substitution (peptide 35)

Molecule: CC(C)C[C@H](NC(=O)CNC(=O)[C@H](CCC(N)=O)NC(=O)[C@H](Cc1ccc(OP(=O)(O)O)cc1)NC(=O)[C@H](CC(C)C)NC(=O)CCCCCNC(=S)Nc1ccc2c(c1)C(=O)OC21c2ccc(O)cc2Oc2cc(O)ccc21)C(=O)N[C@@H](CO)C(N)=O [compound 14, FITC-NH-(CH2)5-CO-L-pY-Q-G-L-S-amide] ({FITC-Ahx}-L[pY]QGLS-NH2)
Kd ± s.d. (Shc SH2 domain [3]): n.b.

Molecule: CC(=O)N[C@@H](Cc1ccc(OP(=O)(O)O)cc1)C(=O)N[C@@H](CCC(N)=O)C(=O)NCC(N)=O [Ac-pY-Q-G-amide] (HELM PEPTIDE1{[ac].[O=C([C@H](Cc1ccc(OP(=O)(O)O)cc1)N[*:1])[*:2]].Q.G.[am]}$$$$V2.0)
IC50 (Shc SH2 domain [1]): > 500 µM

Molecule: CC(=O)N[C@@H](Cc1ccc(OP(=O)(O)O)cc1)C(=O)N[C@@H](CCC(N)=O)C(=O)NCC(=O)N[C@@H](CC(C)C)C(=O)N[C@@H](CO)C(N)=O [Ac-pY-Q-G-L-S-amide] (HELM PEPTIDE1{[ac].[O=C([C@H](Cc1ccc(OP(=O)(O)O)cc1)N[*:1])[*:2]].Q.G.L.S.[am]}$$$$V2.0)
IC50 (Shc SH2 domain [1]): 112.5 ± 0.7 µM
Shc SH2 domain binding affinity relative to parent Gly-containing peptide 45 (Shc SH2 domain [1]; relative to 45 (IC50 = 248 μM)): approximate doubling of binding affinity

Molecule: CC(C)C[C@H](NC(=O)CNC(=O)[C@H](CCC(N)=O)NC(=O)[C@H](Cc1ccc(OP(=O)(O)O)cc1)NC(=O)[C@H](CC(C)C)NC(=S)Nc1ccc2c(c1)C(=O)OC21c2ccc(O)cc2Oc2cc(O)ccc21)C(=O)N[C@@H](CO)C(N)=O [compound 3, FITC-L-pY-Q-G-L-S-amide] (HELM PEPTIDE1{[O=C1OC2(c3ccc(O)cc3Oc3cc(O)ccc32)c2ccc(NC(=S)[*:2])cc21].L.[O=C([C@H](Cc1ccc(OP(=O)(O)O)cc1)N[*:1])[*:2]].Q.G.L.S.[am]}$$$$V2.0)
Kd (Shc SH2 domain [3]; FITC-containing peptides): complete loss of binding affinity
Kd ± s.d. (Shc SH2 domain [3]): n.b. ^b

IC50 (Shc SH2 domain protein [11]): 248 µM
B1: Ac-pY-Q-G-L-amide (peptide)
peptide: YQGL
HELM: PEPTIDE1{[ac].[O=C([C@H](Cc1ccc(OP(=O)(O)O)cc1)N[*:1])[*:2]].Q.G.L.[am]}$$$$V2.0
SMILES: CC(=O)N[C@@H](Cc1ccc(OP(=O)(O)O)cc1)C(=O)N[C@@H](CCC(N)=O)C(=O)NCC(=O)N[C@@H](CC(C)C)C(N)=O

IC50 (Shc SH2 domain protein [11]): 91 µM
Molecule: Ac-[pY]QGL-{NH‑allyl} [Ac-pY-Q-G-L-NHR, R = allyl, no N-allyl substitution (peptide 38)]
